# pKi: −log10 of the molar value.
# Key:
# [1] = target: T1, Serotonin 3 (5-HT3) receptor (Rattus norvegicus, UniProt P35563+Q9JJ16); experiment: Ability to displace [3H]quipazine binding to 5-hydroxytryptamine 3 receptor sites in NG 108-15.; assay type: protein-complex assay
# T1 sequence (P35563 whole entry): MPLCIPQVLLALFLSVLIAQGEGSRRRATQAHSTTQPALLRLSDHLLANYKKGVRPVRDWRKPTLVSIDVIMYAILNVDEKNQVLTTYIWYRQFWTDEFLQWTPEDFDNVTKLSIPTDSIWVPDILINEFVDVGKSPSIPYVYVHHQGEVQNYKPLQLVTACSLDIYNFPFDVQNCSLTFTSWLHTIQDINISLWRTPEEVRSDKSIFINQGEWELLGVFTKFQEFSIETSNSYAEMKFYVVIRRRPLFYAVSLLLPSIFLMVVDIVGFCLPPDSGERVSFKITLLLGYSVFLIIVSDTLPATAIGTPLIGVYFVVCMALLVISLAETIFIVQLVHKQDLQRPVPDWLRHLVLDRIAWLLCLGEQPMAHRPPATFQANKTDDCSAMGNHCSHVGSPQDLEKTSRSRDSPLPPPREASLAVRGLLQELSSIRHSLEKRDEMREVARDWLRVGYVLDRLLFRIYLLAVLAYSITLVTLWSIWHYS
# T1 sequence (Q9JJ16 whole entry): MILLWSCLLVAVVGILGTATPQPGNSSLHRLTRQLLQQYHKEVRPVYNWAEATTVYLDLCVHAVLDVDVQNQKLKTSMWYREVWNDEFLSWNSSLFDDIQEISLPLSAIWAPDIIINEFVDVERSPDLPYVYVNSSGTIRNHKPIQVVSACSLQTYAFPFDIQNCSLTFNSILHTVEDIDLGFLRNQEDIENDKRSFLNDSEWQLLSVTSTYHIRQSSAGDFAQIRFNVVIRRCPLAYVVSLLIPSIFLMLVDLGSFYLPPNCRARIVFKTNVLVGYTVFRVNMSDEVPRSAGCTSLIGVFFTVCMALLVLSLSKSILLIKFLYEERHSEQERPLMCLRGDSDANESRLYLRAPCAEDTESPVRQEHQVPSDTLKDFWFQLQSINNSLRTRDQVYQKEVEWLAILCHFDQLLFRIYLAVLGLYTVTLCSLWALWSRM
# In short: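 Membranes from 3 × 10^6 NG 108-15 cells in 20 mM Tris-HCl pH 7.5 with 154 mM NaCl. Incubated with 2 nM [3H]quipazine and varying test concentrations, 37 °C for 60 min. Stopped with ice-cold buffer, then GF/C filtration and scintillation counting. Nonspecific binding defined with 10 μM MDL 72222. […] Mean ± SEM, n = 3.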
# [2] = target: Serotonin 3 (5-HT3) receptor (Rattus norvegicus) (UniProt P35563+Q9JJ16); experiment: Inhibition of 5-HT induced bradycardia [Benzold-Jarisch (BJ) reflex test] in rats at 5 min administered intravenously; assay type: functional
# In short: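 Male Wistar rats (230–330 g) under urethane (1.25 g/kg ip), tracheal cannula. Blood pressure taken from the left carotid, heart rate from the pressure trace. Compounds given iv via jugular vein. Bezold-Jarisch reflex evoked by bolus iv 5-HT 30 μg/kg, with challenges every 12 min. ED50 is the dose halving 5-HT bradycardia, by linear regression, 4 rats.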
# [3] = species on record: Rattus norvegicus; experiment: animal or person; assay type: functional; details: 5 min
# [4] = target: T1, Serotonin 3 (5-HT3) receptor; experiment: Compound was evaluated for its ability to displace [3H]quipazine binding to 5-hydroxytryptamine 3 receptor sites in NG 108-15.; assay type: protein-complex assay
Structure (SMILES),pKi [1],ED50 [2] [mg/kg],ED50 [3] [mg/kg],pKi [4]
CCCOc1cc(C(=O)OC2CC3CCC(C2)N3C)c2ccccc2n1 (stereo not drawn),9.49,6.78,,
CCCOc1cc(C(=O)NC2CC3CCC(C2)N3C)c2ccccc2n1 (stereo not drawn),7.38,,,
CCCCN1C(=O)CC(C(=O)OC2CC3CCC(C2)N3C)c2ccccc21 (stereo not drawn),8.06,,,
CN1C2CCC1CC(NC(=O)c1ccnc3ccccc13)C2 (stereo not drawn),< 7.00,,,
Cc1nccn1CC1CCc2c(c3ccccc3n2C)C1=O (stereo not drawn) [ONDANSETRON],,,0.021,
COc1cc(C(=O)OC2CC3CCC(C2)N3C)c2ccccc2n1 (stereo not drawn),9.24,5.64,,
CN1C2CCC1CC(NC(=O)c1cc(=O)n(C)c3ccccc13)C2 (stereo not drawn),< 7.00,,,
CN1C2CCC1CC(OC(=O)c1cc(=O)n(C)c3ccccc13)C2 (stereo not drawn),8.59,0.18,,
CCCCCOc1cc(C(=O)OC2CC3CCC(C2)N3C)c2ccccc2n1 (stereo not drawn),9.07,1.13,,
CC(C)Oc1cc(C(=O)OC2CC3CCC(C2)N3C)c2ccccc2n1 (stereo not drawn),9.51,1.62,,
CN1C2CCC1CC(NC(=O)c1cc(=O)n(-c3ccccc3)c3ccccc13)C2 (stereo not drawn),7.20,,,
CN1C2CCC1CC(OC(=O)c1cc(=O)n(Cc3ccccc3)c3ccccc13)C2 (stereo not drawn),8.89,,,
CCCCn1c(=O)cc(C(=O)OC2CC3CCC(C2)N3C)c2ccccc21 (stereo not drawn),9.17,0.041,,
CN1C2CCC1CC(OC(=O)c1cc(O)nc3ccccc13)C2 (stereo not drawn),,,0.017,8.36
CCCCOc1cc(C(=O)NC2CC3CCC(C2)N3C)c2ccccc2n1 (stereo not drawn),7.72,,,
CN1C2CCC1CC(OC(=O)c1ccnc3ccccc13)C2 (stereo not drawn),,,,8.15
CN1C2CCC1CC(OC(=O)c1cc(=O)n(-c3ccccc3)c3ccccc13)C2 (stereo not drawn),9.29,0.044,,
CC(C)n1c(=O)cc(C(=O)OC2CC3CCC(C2)N3C)c2ccccc21 (stereo not drawn),10.49,0.081,,

Structure (SMILES),pKi [1],ED50 [2] [mg/kg],ED50 [3] [mg/kg],pKi [4]
CCCCOc1cc(C(=O)OC2CC3CCC(C2)N3C)c2ccccc2n1 (stereo not drawn),9.41,0.2,,
CC(C)Oc1cc(C(=O)NC2CC3CCC(C2)N3C)c2ccccc2n1 (stereo not drawn),7.28,,,
CCCCn1c(=O)cc(C(=O)OC2CC3CCC(C2)N3C)c2cc(C)ccc21 (stereo not drawn),7.36,,,
CCCCCn1c(=O)cc(C(=O)OC2CC3CCC(C2)N3C)c2ccccc21 (stereo not drawn),9.02,0.059,,
CCCCn1c(=O)cc(C(=O)NC2CC3CCC(C2)N3C)c2ccccc21 (stereo not drawn),7.22,,,
CCCn1c(=O)cc(C(=O)NC2CC3CCC(C2)N3C)c2ccccc21 (stereo not drawn),7.17,,,
CCOc1cc(C(=O)OC2CC3CCC(C2)N3C)c2ccccc2n1 (stereo not drawn),9.06,0.07,,
CCCCCCn1c(=O)cc(C(=O)OC2CC3CCC(C2)N3C)c2ccccc21 (stereo not drawn),8.96,,,
CCCCn1c(=O)c(CC)c(C(=O)NC2CC3CCC(C2)N3C)c2ccccc21 (stereo not drawn),< 7.00,,,
CC(C)CCn1c(=O)cc(C(=O)OC2CC3CCC(C2)N3C)c2ccccc21 (stereo not drawn),8.82,0.059,,
CCn1c(=O)cc(C(=O)OC2CC3CCC(C2)N3C)c2ccccc21 (stereo not drawn),8.96,0.022,,
CCCn1c(=O)cc(C(=O)OC2CC3CCC(C2)N3C)c2ccccc21 (stereo not drawn),9.35,0.33,,
CN1C2CCC1CC(NC(=O)c1cc(O)nc3ccccc13)C2 (stereo not drawn),< 7.00,,,
CC(C)COc1cc(C(=O)OC2CC3CCC(C2)N3C)c2ccccc2n1 (stereo not drawn),9.36,0.24,,
CCCCn1c(=O)c(CC)c(C(=O)OC2CC3CCC(C2)N3C)c2ccccc21 (stereo not drawn),6.80,,,
CC(C)Cn1c(=O)cc(C(=O)OC2CC3CCC(C2)N3C)c2ccccc21 (stereo not drawn),9.33,0.069,,
CCCCCCOc1cc(C(=O)OC2CC3CCC(C2)N3C)c2ccccc2n1 (stereo not drawn),8.49,7.68,,

# — ChEMBL document CHEMBL1125569, “5-HT3 receptor antagonists. 1. New quinoline derivatives” (J Med Chem, 1992)
